Reference: ChEMBL document CHEMBL1159367, “Antineoplastic agents. 485. Isolation and structure of cribrostatin 6, a dark blue cancer cell growth inhibitor from the marine sponge Cribrochalina sp” (2003)
Converted amounts (≈) assume the structure as drawn.

Assays:
Assay type in all cases: functional
Candida albicans = test: Antimicrobial activity against Candida albicans ATCC 90028 by broth microdilution susceptibility assay
Enterococcus faecalis [1] = test: Antimicrobial activity against Enterococcus faecalis ATCC 29212 isolate by broth microdilution susceptibility assay
How it was run: (§1)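 Broth microdilution susceptibility testing following established reference methods. MIC was taken as the lowest compound concentration giving complete inhibition of visible growth, with wells optically clear.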

SF-268 = test: Growth inhibition of human SF268 cells
BXPC-3 = test: Growth inhibition of human BxPC3 cells
Streptococcus pneumoniae [2] = test: Antimicrobial activity against Streptococcus pneumoniae ATCC 6303 by broth microdilution susceptibility assay
MCF7 = test: Growth inhibition of human MCF7 cells
Staphylococcus aureus [3] = test: Antimicrobial activity against Staphylococcus aureus ATCC 29213 by broth microdilution susceptibility assay; how it was run: as §1
KM-20L2 = test: Growth inhibition of human KM20L2 cells
Escherichia coli = test: Antimicrobial activity against Escherichia coli ATCC 25922 by broth microdilution susceptibility assay
Enterococcus faecalis [4] = test: Antimicrobial activity against vancomycin-resistant Enterococcus faecalis isolate by broth microdilution susceptibility assay; how it was run: as §1
Staphylococcus aureus [5] = test: Antimicrobial activity against methicillin-resistant Staphylococcus aureus isolate by broth microdilution susceptibility assay; how it was run: as §1
Bacillus subtilis = test: Antimicrobial activity against Bacillus subtilis isolate by broth microdilution susceptibility assay
Neisseria gonorrhoeae = test: Antimicrobial activity against Neisseria gonorrhoeae ATCC 49226 by broth microdilution susceptibility assay
Streptococcus pneumoniae [6] = test: Antimicrobial activity against penicillin-resistant Streptococcus pneumoniae isolate by broth microdilution susceptibility assay; how it was run: as §1
Enterobacter cloacae = test: Antimicrobial activity against Enterobacter cloacae ATCC 13047 by broth microdilution susceptibility assay
Micrococcus luteus = test: Antimicrobial activity against Micrococcus luteus Presque Isle 456 by broth microdilution susceptibility assay
Streptococcus pneumoniae [7] = test: Antimicrobial activity against Streptococcus pneumoniae isolate by broth microdilution susceptibility assay
P388 = test: Growth inhibition of mouse P388 cells
DU-145 = test: Growth inhibition of human DU145 cells
Cryptococcus neoformans = test: Antimicrobial activity against Cryptococcus neoformans ATCC 90112 by broth microdilution susceptibility assay
NCI-H460 = test: Growth inhibition of human NCI-H460 cells
[8] = system: Stenotrophomonas maltophilia; test: Antimicrobial activity against Stenotrophomonas maltophilia ATCC 13637 by broth microdilution susceptibility assay
Streptococcus = test: Antimicrobial activity against Streptococcus isolate by broth microdilution susceptibility assay

`CCOC1=C(C)C(=O)c2ccn3c(C)ncc3c2C1=O` [CRIBROSTATIN 6] was tested, and the MIC (Candida albicans) was 64 µg/mL (≈ 237 µM), the MIC (Enterococcus faecalis [1]) was 32 µg/mL (≈ 118 µM) and the GI50 (SF-268) was 0.24 µg/mL (≈ 0.888 µM). For the same compound, the GI50 (BXPC-3) was > 1 µg/mL, the MIC (Streptococcus pneumoniae [2]) was 0.5 µg/mL (≈ 1.85 µM) and the GI50 (MCF7) was 0.21 µg/mL (≈ 0.777 µM). The MIC (Staphylococcus aureus [3]) was 16 µg/mL (≈ 59.2 µM), the GI50 (KM-20L2) was > 1 µg/mL and the MIC (Escherichia coli) was > 64 µg/mL. It also gave an MIC (Enterococcus faecalis [4]) of 32 µg/mL (≈ 118 µM), an MIC (Staphylococcus aureus [5]) of 16 µg/mL (≈ 59.2 µM) and an MIC (Bacillus subtilis) of 2 µg/mL (≈ 7.4 µM). The MIC (Neisseria gonorrhoeae) was 0.0625 µg/mL (≈ 0.231 µM), the MIC (Streptococcus pneumoniae [6]) was 2 µg/mL (≈ 7.4 µM) and the MIC (Enterobacter cloacae) was > 64 µg/mL. It also gave an MIC (Micrococcus luteus) of 16 µg/mL (≈ 59.2 µM), an MIC (Streptococcus pneumoniae [7]) of 1 µg/mL (≈ 3.7 µM) and a GI50 (P388) of 0.29 µg/mL (≈ 1.07 µM). It also gave an EC50 (P388; read-out: ED50 (the source's name)) of 0.3 µg/mL (≈ 1.11 µM), a GI50 (DU-145) of 0.38 µg/mL (≈ 1.41 µM) and an MIC (Cryptococcus neoformans) of 2 µg/mL (≈ 7.4 µM). For the same compound, the GI50 (NCI-H460) was > 1 µg/mL, the MIC [8] was > 64 µg/mL and the MIC (Streptococcus) was 16 µg/mL (≈ 59.2 µM).
